Here are results for five molecules from article PMC13416249 (Proceedings of the National Academy of Sciences of the …, 2026).

The structures appear in SMILES notation.

For experiment [1], the system named is P. falciparum isolates from the Brazilian Western Amazon. In words: Ex vivo schizont maturation test on patient isolates. In kind it is cell-based. The settings on record: Plasmodium falciparum, in Homo sapiens, read-out: median EC50. In outline:
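Isolates came from monoinfected patients in Porto Velho, Rondônia, and were exposed to test compound. Thick films were stained with 5% Giemsa and schizonts counted. Counts were normalized to drug-free controls to calculate EC50.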

Another experiment concerns the target T1, full-length PfMyoA (Plasmodium falciparum, UniProt Q8IDR3).
T1 sequence (Q8IDR3 1-818): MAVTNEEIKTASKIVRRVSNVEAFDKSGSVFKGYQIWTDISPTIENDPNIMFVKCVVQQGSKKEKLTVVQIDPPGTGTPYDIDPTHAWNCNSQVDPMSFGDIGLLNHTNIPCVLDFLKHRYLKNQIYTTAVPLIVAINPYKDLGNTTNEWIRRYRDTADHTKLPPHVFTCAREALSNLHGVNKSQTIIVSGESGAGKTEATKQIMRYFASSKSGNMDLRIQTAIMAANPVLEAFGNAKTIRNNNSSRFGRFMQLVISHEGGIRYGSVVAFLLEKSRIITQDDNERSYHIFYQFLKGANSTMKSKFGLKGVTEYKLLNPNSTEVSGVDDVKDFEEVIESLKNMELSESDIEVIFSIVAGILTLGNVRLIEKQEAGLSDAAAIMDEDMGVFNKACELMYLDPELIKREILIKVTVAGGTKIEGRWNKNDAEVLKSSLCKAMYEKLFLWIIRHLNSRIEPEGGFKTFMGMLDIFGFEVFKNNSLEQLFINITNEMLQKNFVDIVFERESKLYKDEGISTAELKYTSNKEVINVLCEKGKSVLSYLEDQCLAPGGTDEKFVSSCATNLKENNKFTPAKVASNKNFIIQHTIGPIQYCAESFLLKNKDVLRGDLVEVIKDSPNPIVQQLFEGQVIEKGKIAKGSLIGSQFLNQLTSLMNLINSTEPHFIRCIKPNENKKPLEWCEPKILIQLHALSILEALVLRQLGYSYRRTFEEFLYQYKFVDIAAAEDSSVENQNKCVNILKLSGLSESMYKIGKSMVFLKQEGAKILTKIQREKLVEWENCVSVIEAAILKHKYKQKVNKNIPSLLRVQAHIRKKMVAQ
T1 sequence (Q8IJM4 1-134 partner): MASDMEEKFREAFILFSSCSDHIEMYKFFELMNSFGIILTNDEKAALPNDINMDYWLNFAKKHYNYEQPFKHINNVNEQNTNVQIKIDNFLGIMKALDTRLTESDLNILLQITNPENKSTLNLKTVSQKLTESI
T1 sequence (Q8I4W8 1-204 partner): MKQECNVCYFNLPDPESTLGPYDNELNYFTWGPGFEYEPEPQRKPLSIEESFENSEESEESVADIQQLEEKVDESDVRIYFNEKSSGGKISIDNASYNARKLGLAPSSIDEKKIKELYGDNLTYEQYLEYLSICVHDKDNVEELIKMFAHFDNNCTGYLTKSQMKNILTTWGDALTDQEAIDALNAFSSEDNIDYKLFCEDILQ
In words: Actin-activated PfMyoA ATPase assay. The settings on record: read-out: IC50, actin-activated myosin ATPase, 15 µM actin. In kind it is biochemical.

The next experiment deals with P. falciparum 3D7. In words: Parasite reduction ratio. In kind it is cell-based, Plasmodium falciparum. The conditions noted are these: 10X IC50 of each compound. An outline of the steps:
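Parasite reduction ratio followed an established protocol, with each compound held at a fixed multiple of its potency. Parasite regrowth was detected by P. falciparum LDH assay. Data are mean ± SD.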

For experiment [2], the system named is P. falciparum NF54 strain expressing a Nanoluciferase reporter. Put plainly: Asexual replication stage-specificity assay, nanoluciferase readout. In kind it is cell-based, Plasmodium falciparum. The settings on record: ring-synchronized; 5 µM KNX-115, 1 µM DHA. An outline of the steps:
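NF54-ENL nanoluciferase reporter parasites were synchronized at the ring stage and treated with test compound. Vehicle (0.1% DMSO) and 1 µM dihydroartemisinin served as controls. Nanoluciferase activity was followed over time and compared with the control cultures.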

Experiment [3] deals with P. falciparum stage III-IV gametocytes. Put plainly: Gametocyte viability assay. In kind it is cell-based, Plasmodium falciparum.

A word on the EC50: it is the concentration needed to bring the measured effect to its halfway point. In the case of `CCN(CC)CCCC(C)Nc1ccnc2cc(Cl)ccc12` (stereo not drawn) [chloroquine], the EC50 in experiment [1] is 1260 nM. On the same count and under the same terms, as for `C[C@H]1[C@H](OC(=O)CCC(=O)O)O[C@@H]2O[C@@]3(C)CC[C@H]4[C@H](C)CC[C@@H]1[C@@]24OO3` [artesunate], the figure is 3.5 nM. In general, IC50 refers to the concentration at which inhibition is half-maximal. Take `COc1ccc(C2(NCc3c[nH]nc3-c3cccs3)CC2)cc1` [KNX-002]: the IC50 at full-length PfMyoA came out at 400 ± 100 nM. Consider `CCc1nc(N)nc(N)c1-c1ccc(Cl)cc1` [pyrimethamine], for which, in the experiment with P. falciparum 3D7, the lag before killing worked out at 24 h.

As for `C[C@H]1[C@@H](O)O[C@@H]2O[C@@]3(C)CC[C@H]4[C@H](C)CC[C@@H]1[C@@]24OO3` [DHA, dihydroartemisinin], the “parasite replication over time (luciferase activity)” value in experiment [2] was “rapid killing of the parasites”. In experiment [3], the “effect on gametocyte viability” value is “showed inhibition”.
